# “Also recorded” adds a separate entry of the source. * marks the point of attachment. AMC = Cc1cc(=O)oc2cc(N*)ccc12; Boc = CC(C)(C)OC(=O)*
# Tests used:
# MDA-MB-468 cells [1] = test: Cell uptake of 1; type: cell-based, human; conditions: 30 min; 600,000 MDA-MB-468 cells, 1 µCi of 1; γ-counter
# How it was run: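 MDA-MB-468 cells (600,000 per well) were seeded for 6 h. Medium was then replaced with fresh medium carrying 1 µCi of the 18F-labelled probe per well. Cells and medium were harvested at 5, 10, 20, 30, 60 and 90 min, and radioactivity was counted on a γ-counter.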
# [2] = Pharmacokinetic study of 1 in mice after i.v. administration; type: in vivo; conditions: i.v. about 3.0 mCi/kg, n = 5
# How it was run: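 Mice received the 18F radiotracer intravenously at about 3.0 mCi/kg. Mean plasma concentration–time profiles were fitted to a two-compartment model, from which t1/2, AUC0-t, CLtot, Vd and Cmax were derived.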
# MDA-MB-468 tumor = test: MicroPET tumor uptake in MDA-MB-468 tumor-bearing nude mice; type: in vivo; conditions: for tumor uptake of 1: PET, n = 4
# How it was run: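 Female BALB/c nude mice (4–8 weeks) received subcutaneous foreleg xenografts of 4 × 10^7 MDA-MB-468 cells in PBS, grown 4–6 weeks. Under isoflurane, mice were randomised to tail-vein dosing: 85 µCi of the 18F probe alone, or the probe plus 20 µmol/kg of its non-radioactive analogue. Ten-minute static PET scans were taken at 10 min to 6 h, reconstructed by 3D OSEM without attenuation or scatter correction. Decay-corrected ROI values were converted assuming 1 g/mL tissue density and divided by administered activity to give %ID/g.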
# MDA-MB-468 cells [3] = test: Cellular efflux titration; type: cell-based, human; conditions: 120 min efflux
# How it was run: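 MDA-MB-468 cells (1 million per well) were loaded for 1 h at 37 °C with 4 μCi of the 18F probe plus 0, 5, 25 or 50 μM of its non-radioactive analogue. Medium was then refreshed, marking efflux time 0. At 5–120 min the medium was exchanged and the removed medium was γ-counted. Cells were harvested and counted at 120 min to back-calculate total radioactivity at time 0.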
# furin [4] = molecular target: T1, furin (Homo sapiens, UniProt P09958); test: Time course HPLC analysis of furin-controlled condensation; type: biochemical; conditions: 100 µM, 1 nmol/U of furin, 37 °C
# How it was run: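 The non-radioactive analogue (100 µM) was incubated with furin (1 nmol/U) at 37 °C. Mixtures were analysed by HPLC eluted with CH3CN and water, each containing 0.1% TFA, against the untreated compound in water.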
# MDA-MB-468 cells [5] = test: MTT assay; type: cell-based, human; conditions: for cells survived (MTT): MDA-MB-468
# How it was run: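 MDA-MB-468 cells in log phase were seeded at 3 × 10^3 per well and settled 12 h (37 °C, 5% CO2). They were then exposed to the test compound at 25, 50 or 100 µM in medium for 3, 6 or 12 h. MTT (5 mg/mL stock in PBS, pH 7.4) was added for 4 h, and formazan was dissolved in 10% SDS/PBS. Absorbance was read at 570/680 nm. Viability (%) = mean treated absorbance / mean control absorbance × 100.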
# MDA-MB-468 cells [6] = test: Cell permeability of 1-Cold by fluorescence cell imaging; type: cell-based, human; conditions: 100 µM, 37 °C, 0.5 h, fluorescence microscopy
# How it was run: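 MDA-MB-468 breast adenocarcinoma cells were grown in DMEM with 10% FBS at 37 °C under 5% CO2. Cells (3 × 10^6) were exposed to the test compound (100 µM, 37 °C, 0.5 h) and washed three times with PBS. They were then imaged live on an inverted fluorescence microscope in the DAPI channel, with DIC overlay. The probe emits at 450 nm after intracellular furin-driven condensation.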
# furin [7] = molecular target: T1, furin; test: Michaelis-Menten kinetics of furin cleavage; type: biochemical
# [8] = Nanoparticle characterisation after furin incubation; type: physicochemical; conditions: 100 μM, furin 1 nmol/U, pH 7.4, 37 °C, 4 h vs before incubation
# How it was run: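 The non-radioactive analogue (100 µM) was incubated with furin (1 nmol/U) for 4 h at 37 °C. UV-vis spectra were recorded at room temperature. For TEM (200 kV), carbon-coated copper grids were dipped in the suspension, plunged into liquid nitrogen and freeze-dried. SEM was run on the same mixture. One furin unit releases 1 pmol MCA from Boc-RVRR-MCA per minute at 30 °C.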
# furin [9] = molecular target: T1, furin; conditions: 30 °C; ref Bachem; cited from earlier work
# T1 sequence (P09958 108-595 limits assumed): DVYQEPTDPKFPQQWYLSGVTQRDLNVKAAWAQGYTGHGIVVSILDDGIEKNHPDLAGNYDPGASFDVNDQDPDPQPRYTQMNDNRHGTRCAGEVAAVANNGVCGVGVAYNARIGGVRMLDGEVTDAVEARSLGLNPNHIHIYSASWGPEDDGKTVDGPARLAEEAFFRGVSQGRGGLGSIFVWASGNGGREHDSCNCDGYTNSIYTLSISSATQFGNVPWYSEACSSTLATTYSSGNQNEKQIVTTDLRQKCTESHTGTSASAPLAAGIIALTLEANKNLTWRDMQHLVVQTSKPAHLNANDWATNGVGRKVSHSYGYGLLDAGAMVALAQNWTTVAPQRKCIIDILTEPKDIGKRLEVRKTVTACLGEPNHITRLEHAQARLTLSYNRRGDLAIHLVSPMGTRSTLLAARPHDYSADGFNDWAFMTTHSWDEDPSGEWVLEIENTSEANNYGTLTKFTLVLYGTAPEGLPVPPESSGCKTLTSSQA
compound,measurement,setting,value
Acetyl-Arg-Val-Arg-Arg-Cys(StBu)-Lys(^18F-FB)-CBT [compound 1],cellular uptake (plateau),MDA-MB-468 cells [1],20.4 % of total radioactivity
same,Cmax,[2],7.471 mCi L^-1
same,mean AUC0-t,[2],452.2 min mCi L^-1
same,tumor uptake ratio (Co-injected/1 alone),MDA-MB-468 tumor; 10 min p.i.,2.5
same,tumor uptake of 1,"MDA-MB-468 tumor; 10 min p.i., 85 µCi 1 alone",1.02 ± 0.19 % ID/g
same,tumor uptake of 1,"MDA-MB-468 tumor; 10 min p.i., co-injected 85 µCi 1 + 20 µmol/kg 1-Cold",2.52 ± 0.95 % ID/g
same,tumor uptake ratio (Co-injected/1 alone),MDA-MB-468 tumor; 30 min p.i.,3.6
same,tumor uptake of 1,"MDA-MB-468 tumor; 30 min p.i., 85 µCi 1 alone",1.12 ± 0.08 % ID/g
same,tumor uptake of 1,"MDA-MB-468 tumor; 30 min p.i., co-injected 85 µCi 1 + 20 µmol/kg 1-Cold",4.08 ± 0.48 % ID/g
same,tumor uptake ratio (Co-injected/1 alone),MDA-MB-468 tumor; 60 min p.i.,6.4
same,tumor uptake of 1,"MDA-MB-468 tumor; 60 min p.i., 85 µCi 1 alone",0.52 ± 0.18 % ID/g
same,tumor uptake of 1,"MDA-MB-468 tumor; 60 min p.i., co-injected 85 µCi 1 + 20 µmol/kg 1-Cold",3.31 ± 1.22 % ID/g
same,tumor uptake ratio (Co-injected/1 alone),MDA-MB-468 tumor; 120 min p.i.,7.9
same,tumor uptake of 1,"MDA-MB-468 tumor; 120 min p.i., co-injected 85 µCi 1 + 20 µmol/kg 1-Cold",2.27 ± 1.86 % ID/g
same,tumor uptake of 1,"MDA-MB-468 tumor; 240 min p.i., 85 µCi 1 alone",0.19 ± 0.03 % ID/g
same,tumor uptake of 1,"MDA-MB-468 tumor; 240 min p.i., co-injected 85 µCi 1 + 20 µmol/kg 1-Cold",1.55 ± 1.75 % ID/g
same,tumor uptake ratio (Co-injected/1 alone),MDA-MB-468 tumor; 360 min p.i.,6.5
same,tumor uptake of 1,"MDA-MB-468 tumor; 360 min p.i., 85 µCi 1 alone",0.19 ± 0.05 % ID/g
same,tumor uptake of 1,"MDA-MB-468 tumor; 360 min p.i., co-injected 85 µCi 1 + 20 µmol/kg 1-Cold",1.28 ± 1.07 % ID/g
same,initial radioactivity retained after cell efflux,"MDA-MB-468 cells [3]; 4 μCi of 1 alone, 1 h pre-incubation 37 °C, 1 million cells",13.1 ± 1.2%
same,initial radioactivity retained after cell efflux,MDA-MB-468 cells [3]; 4 μCi of 1 co-incubated with 5 μM 1-Cold,20.3 ± 4.2%
same,initial radioactivity retained after cell efflux,MDA-MB-468 cells [3]; 4 μCi of 1 co-incubated with 25 μM 1-Cold,28.5 ± 1.4%
same,initial radioactivity retained after cell efflux,MDA-MB-468 cells [3]; 4 μCi of 1 co-incubated with 50 μM 1-Cold,32.1 ± 0.9%
CC(=O)N[C@@H](CCCNC(=N)N)C(=O)N[C@H](C(=O)N[C@@H](CCCNC(=N)N)C(=O)N[C@@H](CCCNC(=N)N)C(=O)N[C@@H](CSSC(C)(C)C)C(=O)N[C@@H](CCCCNC(=O)c1ccc(F)cc1)C(=O)Nc1ccc2nc(C#N)sc2c1)C(C)C [1-Cold],time in which furin-controlled condensation was accomplished,furin [4],≤ 2 h
same,cells survived (MTT),"MDA-MB-468 cells [5]; 25 µM, 3 h",110%
same,cells survived (MTT),"MDA-MB-468 cells [5]; 25 µM, 12 h",98%
same,cells survived (MTT),"MDA-MB-468 cells [5]; 50 µM, 3 h",103%
same,cells survived (MTT),"MDA-MB-468 cells [5]; 50 µM, 12 h",105%
same,cells survived (MTT),"MDA-MB-468 cells [5]; 100 µM, 3 h",87%
same,cells survived (MTT),"MDA-MB-468 cells [5]; 100 µM, 12 h",68%
same,"cytotoxicity to MDA-MB-468 cells (MTT), in words",MDA-MB-468 cells [5]; up to 12 h (abstract: 50 µM),did not impose cytotoxicity; also recorded: nontoxic
same,cell permeability (intracellular fluorescence),MDA-MB-468 cells [6],good cell permeability
same,Kcat of furin relative to Boc-RVRR-AMC,"furin [7]; calculated, Figure S10",35 times
same,Kcat/KM of furin relative to Boc-RVRR-AMC,"furin [7]; calculated, Figure S10",15 times
same,"binding affinity to furin, fold lower than that of Boc-RVRR-AMC",furin [7]; from KM values,2.4 fold
same,"UV-vis absorption at 500-700 nm (light scattering, aggregation)",[8],obvious increase of absorption
Boc-RVRR-{AMC} [Boc-RVRR-AMC],speed of furin cleavage of commercial substrate,furin [9],1 pmol/U per min
